In ChEMBL document CHEMBL1137088, “Distamycin analogues with enhanced lipophilicity: synthesis and antimicrobial activity” (2004):
In brackets after ≈: the same amount, converted by molar mass. Activity calls are given as the source filed them. The calls are words filed in the database; no cut-off is given here.

Legend:
Aspergillus niger [1] = test: Antifungal activity against Aspergillus niger IMI17454 strain.; assay type: functional; conditions: Aspergillus niger; read-out: MIC
[2] = Antibacterial activity against Enterobacter cloacae NCTC 10005 strain; assay type: functional
Escherichia coli = test: Antibacterial activity against Escherichia coli NCTC 9001 strain.; assay type: functional, organism-based
Enterococcus faecalis [3] = test: Antibacterial activity against Streptococcus faecalis NCTC 775 strain.; assay type: functional
[4] = tested on: Mycolicibacterium fortuitum; test: Antibacterial activity against Mycobacterium fortuitum NCTC 10394 strain.; assay type: functional
Proteus vulgaris = test: Antibacterial activity against Proteus vulgaris NCTC 4175 strain.; assay type: functional
Staphylococcus aureus [5] = test: Antibacterial activity against methicillin-resistant Staphylococcus aureus (MRSA) PHLS M1 strain.; assay type: functional
Procedure, shortened: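 Read-out is the minimum inhibitory concentration, reported in µM. Amoxycillin is tested alongside as the reference antibiotic.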

Staphylococcus aureus [6] = test: Antibacterial activity against Staphylococcus aureus NCTC 6571 strain.; assay type: functional
Aspergillus nidulans [7] = test: Antifungal activity against Aspergillus nidulans CABI 0160037 strain; assay type: functional
Candida albicans = test: Antifungal activity against Candida albicans NCPF 3179 strain.; assay type: functional; conditions: Candida albicans; read-out: MIC
Klebsiella aerogenes [8] = test: Antibacterial activity against Klebsiella aerogenes WRL CN 345 strain.; assay type: functional, WRL CN 375; conditions: Klebsiella aerogenes, WRL CN 375; read-out: MIC
[9] = Antifungal activity against Candida albicans NCPF 3179 strain; na = not active; assay type: functional
Aspergillus nidulans [10] = test: Antifungal activity against Aspergillus nidulans CABI 0160037 strain; na = not active; assay type: functional
Aspergillus niger [11] = test: Antifungal activity against Aspergillus niger IMI17454 strain; na = not active; assay type: functional
Staphylococcus aureus [12] = test: Antibacterial activity against MRSA PHLS M1 strain; na = not active; assay type: functional, organism-based
Enterobacter cloacae = test: Antibacterial activity against Enterobacter cloacae NCTC 10005 strain.; assay type: functional, organism-based
Staphylococcus aureus [13] = test: Antibacterial activity against Staphylococcus aureus NCTC 6571 strain; na = not active; assay type: functional, organism-based
Enterococcus faecalis [14] = test: Antibacterial activity against Streptococcus faecalis NCTC 775 strain; na = not active; assay type: functional, organism-based
[15] = Antibacterial activity against Proteus vulgaris NCTC 4175 strain; na = not active; assay type: functional
Klebsiella aerogenes [16] = test: Antibacterial activity against Klebsiella aerogenes WRL CN 345 strain; na = not active; assay type: functional, organism-based
[17] = tested on: Mycolicibacterium fortuitum; test: Antibacterial activity against Mycobacterium fortuitum NCTC 10394 strain; na = not active; assay type: functional, organism-based

Structure (SMILES)	MIC (Aspergillus niger [1]) [µM]	MIC [2] [µM]	MIC (Escherichia coli)	MIC (Enterococcus faecalis [3]) [µM]	MIC [4] [µM]	MIC (Proteus vulgaris) [µM]	MIC (Staphylococcus aureus [5]) [µM]	MIC (Staphylococcus aureus [6]) [µM]	MIC (Aspergillus nidulans [7]) [µM]	MIC (Candida albicans) [µM]	MIC (Klebsiella aerogenes [8]) [µM]	MIC [9]	MIC (Aspergillus niger [11])	MIC (Staphylococcus aureus [12])	MIC (Enterobacter cloacae)	MIC (Staphylococcus aureus [13])	MIC [15]	other results
CN(C)CCCNC(=O)c1cc(NC(=O)c2cc(NC(=O)c3cc(NC(=O)/C=C/c4ccccc4)cn3C)cn2C)cn1C	140 (≈ 83.8 µg/mL)	70.2 (≈ 42 µg/mL)	inactive	8.8 (≈ 5.27 µg/mL)	140 (≈ 83.8 µg/mL)	70 (≈ 41.9 µg/mL)	140 (≈ 83.8 µg/mL)	8.8 (≈ 5.27 µg/mL)	70.2 (≈ 42 µg/mL)	35.1 (≈ 21 µg/mL)	70.2 (≈ 42 µg/mL)	–	–	–	–	–	–	–
CCC(C)n1ncn(-c2ccc(N3CCN(c4ccc(OC[C@H]5CO[C@](Cn6cncn6)(c6ccc(Cl)cc6Cl)O5)cc4)CC3)cc2)c1=O (stereo partly specified) [ITRACONAZOLE]	17.7 (≈ 12.5 µg/mL)	–	–	–	–	–	–	–	35.4 (≈ 25 µg/mL)	–	–	35.4 µM (≈ 25 µg/mL)	–	–	–	–	–	–
CC(C)CCn1cc(NC(=O)c2cc(NC=O)cn2C)cc1C(=O)Nc1cc(C(=O)NCCCN(C)C)n(C)c1	–	150 (≈ 82.9 µg/mL)	inactive	57.5 (≈ 31.8 µg/mL)	37.5 (≈ 20.7 µg/mL)	150 (≈ 82.9 µg/mL)	150 (≈ 82.9 µg/mL)	150 (≈ 82.9 µg/mL)	–	150 (≈ 82.9 µg/mL)	37.5 (≈ 20.7 µg/mL)	–	150 µM (≈ 82.9 µg/mL)	–	–	–	–	MIC (Aspergillus nidulans [10]): inactive
CC1(C)S[C@@H]2[C@H](NC(=O)[C@H](N)c3ccc(O)cc3)C(=O)N2[C@H]1C(=O)O [AMOXICILLIN]	–	4 (≈ 1.46 µg/mL)	–	0.49 (≈ 0.179 µg/mL)	16.1 (≈ 5.88 µg/mL)	4 (≈ 1.46 µg/mL)	16.1 (≈ 5.88 µg/mL)	0.49 (≈ 0.179 µg/mL)	–	–	8.1 (≈ 2.96 µg/mL)	–	–	–	–	–	–	–
CCn1cc(NC(=O)c2cc(NC(=O)c3cc(NC=O)cn3C)cn2C)nc1C(=O)NCCCN(C)C	–	–	inactive	–	160 (≈ 81.9 µg/mL)	160 (≈ 81.9 µg/mL)	–	–	160 (≈ 81.9 µg/mL)	–	40 (≈ 20.5 µg/mL)	inactive	inactive	inactive	inactive	inactive	–	MIC (Enterococcus faecalis [14]): inactive
OC(Cn1cncn1)(Cn1cncn1)c1ccc(F)cc1F [FLUCONAZOLE]	> 300	–	–	–	–	–	–	–	90.8 (≈ 27.8 µg/mL)	–	–	81.6 µM (≈ 25 µg/mL)	–	–	–	–	–	–
CC(=O)Nc1cc(C(=O)Nc2cc(C(=O)Nc3cc(C(=O)NCCCN4CCOCC4)n(C)c3)n(CCC(C)C)c2)n(C)c1	–	–	inactive	–	140 (≈ 85.2 µg/mL)	–	–	–	–	–	–	inactive	inactive	inactive	inactive	inactive	inactive	MIC (Enterococcus faecalis [14]): inactive; MIC (Klebsiella aerogenes [16]): inactive; MIC (Aspergillus nidulans [10]): inactive
CC(C)c1sc(NC(=O)c2cc(NC=O)cn2C)nc1C(=O)Nc1cc(C(=O)NCCCN(C)C)n(C)c1	38.1 (≈ 20.7 µg/mL)	9.5 (≈ 5.16 µg/mL)	inactive	9.5 (≈ 5.16 µg/mL)	19 (≈ 10.3 µg/mL)	–	19.1 (≈ 10.4 µg/mL)	4.8 (≈ 2.6 µg/mL)	9.5 (≈ 5.16 µg/mL)	38.1 (≈ 20.7 µg/mL)	38.1 (≈ 20.7 µg/mL)	–	–	–	–	–	inactive	–
CC(=O)Nc1cc(C(=O)Nc2cc(C(=O)Nc3cc(C(=O)NCCCN4CCN(C)CC4)n(C)c3)n(CCC(C)C)c2)n(C)c1	–	–	inactive	–	136 (≈ 84.6 µg/mL)	136 (≈ 84.6 µg/mL)	–	–	136 (≈ 84.6 µg/mL)	–	136 (≈ 84.6 µg/mL)	inactive	inactive	inactive	inactive	inactive	–	MIC (Enterococcus faecalis [14]): inactive
CC(C)c1sc(NC(=O)c2cc(NC(=O)c3cc(NC=O)cn3C)cn2C)nc1C(=O)NCCCN(C)C	76.1 (≈ 41.3 µg/mL)	76.2 (≈ 41.4 µg/mL)	inactive	9.5 (≈ 5.16 µg/mL)	19 (≈ 10.3 µg/mL)	9.5 (≈ 5.16 µg/mL)	38.1 (≈ 20.7 µg/mL)	4.7 (≈ 2.55 µg/mL)	76.1 (≈ 41.3 µg/mL)	76.1 (≈ 41.3 µg/mL)	76.2 (≈ 41.4 µg/mL)	–	–	–	–	–	–	–
Cc1sccc1C(=O)Nc1cc(C(=O)Nc2cc(C(=O)Nc3cc(C(=O)NCCCN(C)C)n(C)c3)n(C)c2)n(C)c1	141 (≈ 83.6 µg/mL)	–	inactive	141 (≈ 83.6 µg/mL)	35.4 (≈ 21 µg/mL)	–	141 (≈ 83.6 µg/mL)	–	70.8 (≈ 42 µg/mL)	–	70.8 (≈ 42 µg/mL)	inactive	–	–	inactive	inactive	inactive	–
CC(=O)Nc1cc(C(=O)Nc2cc(C(=O)Nc3nc(C(=O)NCCCN(C)C)c(C(C)C)s3)n(C)c2)n(C)c1	74.5 (≈ 41.5 µg/mL)	–	inactive	74.5 (≈ 41.5 µg/mL)	–	–	–	–	–	–	–	inactive	–	inactive	inactive	inactive	inactive	MIC [17]: inactive; MIC (Klebsiella aerogenes [16]): inactive
